An excerpt weighted towards active compounds, which were near 3.5% of everything screened.
MrgX1 PAM: human MrgX1 positive allosteric modulation, primary screen; Q96LB2; MrgX1-HEK293, Fluo-4 calcium flux, FDSS; active compounds read high; B-score at 10 µM; hit rate 0.63% among 310,000; AID 588675;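 active = plate-corrected calcium response at least 3 library SD above typical, normal starting fluorescence, not activating the receptor alone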;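 note: compound read alongside a low EC10 to EC30 dose of BAM8-22 agonist; peak minus trough fluorescence over baseline measured at the second addition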
Target sequence (Q96LB2 whole entry, looked up): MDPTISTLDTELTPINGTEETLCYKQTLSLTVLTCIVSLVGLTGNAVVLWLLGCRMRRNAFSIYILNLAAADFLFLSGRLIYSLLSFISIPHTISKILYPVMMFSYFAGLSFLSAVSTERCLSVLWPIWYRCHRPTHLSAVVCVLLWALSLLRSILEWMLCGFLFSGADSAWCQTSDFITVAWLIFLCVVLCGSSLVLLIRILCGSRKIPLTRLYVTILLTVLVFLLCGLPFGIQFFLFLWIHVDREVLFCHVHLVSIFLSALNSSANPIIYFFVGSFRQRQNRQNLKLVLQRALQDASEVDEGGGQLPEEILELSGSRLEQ
RGS4 block: human RGS4 inhibition. P49798. HEK293 M3R/RGS4 inducible, Fluo-4 calcium flux; active compounds read high; triggered by carbachol at its EC20. B-score at 10 µM. hit rate 0.45% among 310,000;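 active = B-score, a plate-corrected calcium signal, over three deviations above library mean, with baseline fluorescence within five deviations of library mean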;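 note: RGS4 expression induced by doxycycline in cells with stable M3 receptor; B-score is computed from the integrated fluorescence ratio over baseline after carbachol; higher B-score means a larger calcium signal and so more RGS4 inhibition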
Target sequence (P49798 whole entry, looked up): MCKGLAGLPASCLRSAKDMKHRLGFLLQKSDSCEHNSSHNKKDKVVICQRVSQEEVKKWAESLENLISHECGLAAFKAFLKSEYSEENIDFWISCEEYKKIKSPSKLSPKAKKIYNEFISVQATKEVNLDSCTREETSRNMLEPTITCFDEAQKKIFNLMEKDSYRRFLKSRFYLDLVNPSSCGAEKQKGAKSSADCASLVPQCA
MrgX1 agonist: human MrgX1 receptor agonism, primary screen; Q96LB2; MrgX1-HEK293 cells, Fluo-4 calcium fluorescence, agonist mode; active compounds read high; B-score at 10 µM; hit rate 0.44% among 310,000;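 active = calcium response B-score plate-corrected fluorescence ratio at least 3 library SD, with starting fluorescence B-score inside 5 SD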
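times = overnight plating, then 30 min 37 °C plus 30 min room-temperature dye loading | assay system = stable human MrgX1 HEK293 cell line | input = fifteen thousand cells per well | signal = kinetic calcium dye fluorescence, Fluo-4 NW | dosing = compound delivered in addition one of three | read-out = B-scored fluorescence response ratio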
RGS4 pot: RGS4 potentiation or activation | AID 463111 | B-score at 10 µM | HEK293 M3R/inducible RGS4, carbachol calcium flux Fluo4; active compounds read low | hit rate 0.92% among 310,000;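 active = B-score of the integrated calcium signal more than 4 SD below the library mean, with starting fluorescence not abnormally high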;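 note: negative B-score means reduced calcium response which marks RGS4 activation or potentiation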
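Assay system: Inducible-RGS4 HEK293 cells carrying M3 receptor | Schedule: Compound preincubation 20 min at room temperature before agonist | Signal: Kinetic calcium fluorescence imaging with Fluo4-AM dye, 2 µM | Read-out basis: B score from integrated fluorescence ratio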
MrgX1 antag: blocks BAM8-22 activation of human MrgX1 receptor; Q96LB2; MRGX1-HEK293 calcium flux, Fluo-4, BAM8-22 antagonism; active compounds read low; B-score at 10 µM; hit rate 1.3% among 310,000; AID 588676;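 active = calcium-response B-score plate-corrected more than 3 library SD below zero, starting fluorescence within 5 deviations, no agonist response on first addition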;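 note: peak minus trough fluorescence over baseline after final BAM8-22 challenge near maximal dose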
Large screens that a line does not name were inactive; ! = not confirmed by another sample.

O=C(c1cc(-c2ccncc2)nc2ccccc12)N1CCN(c2ccccc2O)CC1	none
COc1ccc(C(=O)/C=C/c2ccc(OC)cc2OC)c(O)c1	none
Cc1ccc(Cl)cc1N1CCN(C(=O)CSc2nnc3n2C(C)(C)Cc2ccccc2-3)CC1	RGS4 pot -7.03, MrgX1 antag -9.5
Cn1c(C(=O)OC(C(=O)NCc2ccco2)c2ccncc2)cc2sccc21 (stereo not given)	MrgX1 antag -4.7
COc1cc(C(C)=O)ccc1OCC(O)Cn1nc(C)c(Br)c1C (stereo not given)	none
CC(Cc1cccs1)NC(=O)Nc1cccc(Cl)c1 (stereo not given)	none
Cc1ccc(S(=O)(=O)/N=C2/NC(=O)/C(=C/c3cc([N+](=O)[O-])ccc3O)S2)cc1	RGS4 pot -7.8
COc1ccc(CNC(=O)[C@@H](NC(=O)C2CCN(C(=O)[C@@H](N)Cc3ccccc3)CC2)C(C)C)cc1	none
CC(OC(=O)c1cc2sccc2n1C)C(=O)NCc1ccco1 (stereo not given)	none
CCOC(=O)c1ccccc1NC(=O)Cc1c(C(=O)O)n(C)c2ccccc12	none
COc1cc(NC(=O)C2CC(c3ccc(Cl)cc3)=NO2)cc(OC)c1OC (stereo not given)	none
CCOC(=O)c1nn(-c2ccc(Cl)cc2Cl)c(=N)c(C#N)c1C	MrgX1 antag -7.53
Cc1cc(C)cc(N(CC(=O)Nc2ccc(Br)cc2)S(=O)(=O)c2c(C)[nH]c(=O)[nH]c2=O)c1	none
Cc1ccccc1Nc1nc(-c2cccnc2)nc2ccccc12	MrgX1 agonist 42, RGS4 pot -7.2
COc1cccc(OC(=O)c2cc3ccccc3oc2=O)c1	MrgX1 antag -5
N#Cc1c(-c2ccccc2)cc(C2CC2)nc1N	none
COc1ccc(NS(=O)(=O)c2cccc(C(=O)NCC(c3ccc(OC)cc3)N3CCOCC3)c2)cc1 (stereo not given)	MrgX1 antag -4.69
COc1ccc(-c2nn(-c3ccccc3)cc2C(=O)NC(=S)NNC(=O)c2ccncc2)cc1	MrgX1 antag -4.6
COc1ccc(-c2oc3ccccc3c2C(=O)OCc2ccccc2)cc1	MrgX1 PAM 8.1
O=C(O)c1cc(-c2ccc(-c3c(-c4ccc5c(c4)OCO5)noc3-c3ccsc3)cc2)nc2ccccc12	RGS4 pot -10.6
c1ccc(SSc2ccccn2)nc1	MrgX1 agonist 32
CC(NS(=O)(=O)c1ccc([N+](=O)[O-])cc1)C(=O)NN (stereo not given)	none
COc1ccc(/C=N/NC(=O)c2cc3c(ccc4ccccc43)o2)c(OC)c1	RGS4 pot -8 (no result: MrgX1 PAM, MrgX1 agonist, MrgX1 antag)
O=C(CSc1ncccc1C(=O)O)Nc1ccc2c(c1)OCCO2	none
Cc1ccc(-n2c(C)cc(=O)cc2C)cc1[N+](=O)[O-]	none
CCc1nnc(NC(=O)c2ccc(Br)c(S(=O)(=O)N3CCOCC3)c2)s1	none
O=C(c1ccco1)N1CCN(c2ncnc3sc4c(c23)CCC4)CC1	RGS4 pot -7.2
Cc1ccc(NC(=O)CN2C(=O)NC3(CCCC3)C2=O)c(Cl)c1	none
c1ccc(Nc2nc3ccccc3n3nnnc23)cc1	none
CCCc1nn2c(N)c(/C=C3\C=Nc4ccccc43)c(=O)nc2s1	MrgX1 PAM 16!
O=C(O)CC(c1ccc(F)cc1F)N1Cc2ccccc2C1=O (stereo not given)	none
CCC/C=C(\CCC)C(NS(=O)(=O)c1ccc(C(F)(F)F)cc1)c1ccccc1 (stereo not given)	RGS4 pot -8.15
CC(=N)c1c(O)c2ccccc2oc1=O	none
CCOC(=O)C(C(=O)OCC)c1cc(Br)c2noc3c2c1C(=O)c1ccccc1-3	none
CCc1nnc(NC(=O)c2cc([N+](=O)[O-])ccc2N2CCOCC2)s1	MrgX1 antag -6.3
S=c1[nH]nc(-c2ccncc2)n1/N=C/C=C/c1ccco1	none
O=C(CN1CCCCC1)Nc1ccccc1-c1ccccc1	RGS4 pot -10
N#C/C(=C\c1ccc(C#N)cc1)C(=O)N1CCCC1	RGS4 block 5.14
O=C(Nc1cccc2ncccc12)c1ccco1	none
S=C(NCCc1ccccc1)Nc1ccc(Cl)cc1	none
Cc1ccc(CS(=O)Cc2ccc(C(=O)NCCc3ccccc3)o2)cc1 (stereo not given)	none
COc1ccc(N(CC(=O)NC2CCCCC2)C(=O)c2ccc(C)s2)cc1OC	none
C/C(CC(=O)Nc1cc(C)ccn1)=N\NC(=O)c1cccc(F)c1	none
CC1(c2nnc(-c3ccc(Cl)cc3)o2)CC(c2c(Cl)cccc2Cl)=NO1 (stereo not given)	RGS4 pot -9.2
COc1ccc(C2(O)CC3CCC(C2)N3c2cc(C)nc(-c3ccccc3)n2)cc1 (stereo not given)	none
CC(C(=O)NN)c1ccc([N+](=O)[O-])cc1 (stereo not given)	MrgX1 PAM 9.2
O=C(CN1C(=O)NC2(CCCCC2)C1=O)Oc1ccc2c(C(F)(F)F)cc(=O)oc2c1	none
COc1ccccc1/C=C(\C#N)C(=O)c1cccn1C	MrgX1 agonist 32
NC(=O)c1ccc(N2CCC(C(N)=O)CC2)c([N+](=O)[O-])c1	none
CCOC(=O)[C@H]1[C@H]2COc3ccccc3[C@@H]2N2C(=O)c3ccc(C)cc3NC(=O)[C@@]12C	none (no result: RGS4 block, RGS4 pot)
O=[N+]([O-])c1ccc(-c2nc(-c3cccs3)c(-c3cccs3)[nH]2)cc1	RGS4 pot -8.9
COc1cc(/C=C/C(=O)O)cc(S(=O)(=O)Nc2cccc(SC)c2)c1OC	MrgX1 antag -6.3
CC(=O)Nc1ccc(S(=O)(=O)N2CCC(C(=O)NCc3ccncc3)CC2)cc1	none
N#C/C(=C(/O)CSc1ncn[nH]1)c1nc2ccccc2[nH]1	MrgX1 antag -6.09
c1ccc2c(c1)NCC1CCCN21 (stereo not given)	none
Cn1c(C(=O)Nc2ccc3c(c2)OCCO3)cc2c(=O)n(C)c3ccccc3c21	RGS4 pot -7.2
CCCCCCNC(=O)CCc1nc2cccnc2n1Cc1ccc(OC)cc1	none
O=c1c2ccccc2nc(/C=C/c2cccc([N+](=O)[O-])c2)n1CCCO	MrgX1 PAM 7.2
CC1(C)N=C(SCC(=O)Nc2ccc(Cl)cc2)C(c2ccc(Cl)cc2)=N1	RGS4 pot -8
Cc1cccc(C)c1N1C(=O)CCC(C)(C)C1=O	none
Cc1ccc2nc(/C(C#N)=C/c3ccccc3C(=O)O)[nH]c2c1	none
COCCCNC(=O)C1c2ccccc2Oc2ccccc21	none
CC(C)NOC(=O)c1ccc(Cl)cc1	none
Cc1coc2cc3oc(=O)c(CCC(=O)NC4CC4)c(C)c3cc12	MrgX1 PAM 9.4
COc1ccc(OC)c(Nc2cc(C(=O)NCCCN3CCOCC3)c3ccccc3n2)c1	MrgX1 antag -5.7
CC(C)(C)NC(=O)CN(C(=O)c1csnn1)c1cccc2c1CCCC2	none
CCN(CC)CCOC(=O)C1c2ccccc2Oc2ccccc21	RGS4 pot -11
CCC1CCCCN1CCCNC(=O)c1ccc2c(c1)N(Cc1ccc(F)cc1)C(=O)c1ccccc1S2=O (stereo not given)	RGS4 pot -8.4

Compound activity deposited in PubChem BioAssay by Johns Hopkins Ion Channel Center.
